Reference: ChEMBL document CHEMBL1146142, “Synthesis of miltirone analogues as inhibitors of Cdc25 phosphatases” (Bioorg Med Chem Lett, 2006)

Legend:
[1] = molecular target: T1, M-phase inducer phosphatase 1 (Homo sapiens, UniProt P30304); assay: Inhibitory activity against human Cdc25A phosphatase
T1 sequence (P30304 whole entry): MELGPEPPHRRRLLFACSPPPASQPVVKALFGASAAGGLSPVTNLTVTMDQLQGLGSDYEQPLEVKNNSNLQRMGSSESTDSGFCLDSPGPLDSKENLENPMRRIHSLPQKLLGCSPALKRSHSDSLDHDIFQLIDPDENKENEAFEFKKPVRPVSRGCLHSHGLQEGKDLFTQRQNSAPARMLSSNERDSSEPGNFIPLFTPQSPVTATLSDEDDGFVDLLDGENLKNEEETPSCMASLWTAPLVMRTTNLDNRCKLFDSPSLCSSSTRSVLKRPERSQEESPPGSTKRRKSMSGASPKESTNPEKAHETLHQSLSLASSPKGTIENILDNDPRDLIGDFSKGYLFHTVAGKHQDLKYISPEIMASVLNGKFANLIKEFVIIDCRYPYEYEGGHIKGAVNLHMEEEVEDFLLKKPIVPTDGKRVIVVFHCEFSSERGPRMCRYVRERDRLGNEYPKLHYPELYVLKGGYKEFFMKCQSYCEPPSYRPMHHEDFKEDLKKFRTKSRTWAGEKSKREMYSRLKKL

[2] = tested on: HCT-116; assay: Cytotoxicity against HCT116 cell line; type: functional, cell-based; conditions: Homo sapiens
Summary of the method: (§1)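 Tumor cells trypsinized and seeded at 3000 cells/well; after attachment, exposed to a range of compound concentrations for 72 h. MTT (5 mg/mL) was added and incubated 3 h, then medium was removed and formazan dissolved in DMSO. Absorbance read at 550 nm with […] reference.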

[3] = molecular target: T2, M-phase inducer phosphatase 2 (Homo sapiens, UniProt P30305); assay: Inhibitory activity against human Cdc25B phosphatase
T2 sequence (P30305 whole entry): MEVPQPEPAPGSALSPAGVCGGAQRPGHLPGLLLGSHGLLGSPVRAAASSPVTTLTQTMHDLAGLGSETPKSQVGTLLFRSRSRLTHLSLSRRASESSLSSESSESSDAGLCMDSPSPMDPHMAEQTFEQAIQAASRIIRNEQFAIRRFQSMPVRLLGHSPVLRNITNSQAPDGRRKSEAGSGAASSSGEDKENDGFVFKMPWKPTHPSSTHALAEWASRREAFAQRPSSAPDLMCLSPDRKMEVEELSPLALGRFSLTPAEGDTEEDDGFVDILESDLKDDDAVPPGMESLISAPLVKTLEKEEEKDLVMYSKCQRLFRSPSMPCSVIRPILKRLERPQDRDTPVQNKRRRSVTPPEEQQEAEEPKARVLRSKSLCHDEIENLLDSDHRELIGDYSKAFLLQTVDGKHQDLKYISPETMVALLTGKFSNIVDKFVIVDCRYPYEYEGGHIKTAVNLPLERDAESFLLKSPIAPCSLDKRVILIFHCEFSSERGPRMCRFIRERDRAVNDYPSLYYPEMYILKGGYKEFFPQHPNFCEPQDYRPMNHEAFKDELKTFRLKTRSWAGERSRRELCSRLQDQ

[4] = molecular target: T3, Tyrosine-protein phosphatase non-receptor type 1 (Homo sapiens, UniProt P18031); assay: Inhibitory activity against human PTP1B
T3 sequence (P18031 whole entry): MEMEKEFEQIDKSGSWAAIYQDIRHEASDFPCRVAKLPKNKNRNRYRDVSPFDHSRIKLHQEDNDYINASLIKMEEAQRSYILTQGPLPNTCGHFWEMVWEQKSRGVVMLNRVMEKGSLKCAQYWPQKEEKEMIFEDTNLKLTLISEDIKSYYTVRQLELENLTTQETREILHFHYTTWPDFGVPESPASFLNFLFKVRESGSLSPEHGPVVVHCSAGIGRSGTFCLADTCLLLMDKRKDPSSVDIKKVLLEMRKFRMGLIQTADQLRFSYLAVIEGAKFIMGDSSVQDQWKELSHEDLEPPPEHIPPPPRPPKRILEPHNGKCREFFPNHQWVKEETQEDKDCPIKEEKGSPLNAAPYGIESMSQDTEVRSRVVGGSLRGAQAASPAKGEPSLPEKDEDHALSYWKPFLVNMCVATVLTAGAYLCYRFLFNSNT
Summary of the method: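 GST–PTP1B (30–40 nM) in 50 mM MOPs pH 6.5 with 2 mM DTT, 1 mM EDTA and 2% DMSO. Substrate was 2 mM pNPP.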

[5] = tested on: A549; assay: Cytotoxicity against A549 cell line; type: functional, cell-based; conditions: Homo sapiens; summary of the method: as §1

| Compound | IC50 ([1]; read-out: IC50) [µM] | IC50 [2] [µM] | IC50 ([3]; read-out: IC50) [µM] | IC50 [4] | IC50 [5] [µM] | IC50 ([4]; read-out: IC50) [µM] | IC50 [1] | IC50 [3] |
| --- | --- | --- | --- | --- | --- | --- | --- | --- |
| COc1ccc(NC2=C(C(C)C)C(=O)C(=O)c3c2ccc2c3CCCC2(C)C)cc1 | 11.8 | 5.51 | 4.09 | Not Active | 9.19 | – | – | – |
| CC(C)C1=C(Sc2ccc(Br)cc2)c2ccccc2C(=O)C1=O | 5.43 | 5.85 | 3.63 | – | 5.93 | 7.57 | – | – |
| CC(C)C1=C(Nc2ccc([N+](=O)[O-])cc2)c2ccccc2C(=O)C1=O | 6.87 | 2.39 | 5.33 | – | 6.59 | 19.1 | – | – |
| Cc1ccc(NC2=C(C(C)C)C(=O)C(=O)c3ccccc32)cc1 | 7.06 | 6.16 | 4.53 | – | 8.2 | 19.6 | – | – |
| CC(C)C1=C(Nc2ccccc2)c2ccccc2C(=O)C1=O | 10.9 | 8.22 | 8.71 | Not Active | 25 | – | – | – |
| CC(C)C1=C(Nc2ccc([N+](=O)[O-])cc2)c2ccc3c(c2C(=O)C1=O)CCCC3(C)C | – | 7.1 | – | Not Active | 5.34 | – | Not Active | Not Active |
| Cc1ccc(NC2=C(C(C)C)C(=O)C(=O)c3c2ccc2c3CCCC2(C)C)cc1 | 27.6 | 24.9 | 7.54 | Not Active | 4.25 | – | – | – |
| CC(C)C1=C(Sc2ccccc2)c2ccccc2C(=O)C1=O | 5.86 | 8.03 | 10.9 | – | 7.59 | 13.7 | – | – |
| CC(C)C1=C(Sc2ccccc2)c2ccc3c(c2C(=O)C1=O)CCCC3(C)C | 3.97 | 5.75 | 5.07 | – | 26.6 | 10.4 | – | – |
| CC(=O)Nc1ccc(SC2=C(C(C)C)C(=O)C(=O)c3ccccc32)cc1 | 21.9 | 6.32 | 13.8 | – | 7.36 | 7.63 | – | – |
| CC(C)C1=C(Sc2ccc(Br)cc2)c2ccc3c(c2C(=O)C1=O)CCCC3(C)C | 20.3 | 4.94 | 3.78 | – | 5.07 | 7.19 | – | – |
| CC(C)C1=C(Sc2ccc(F)cc2)c2ccc3c(c2C(=O)C1=O)CCCC3(C)C | 22.1 | 5.71 | 2.58 | – | 1.25 | 4.55 | – | – |
| COc1ccc(NC2=C(C(C)C)C(=O)C(=O)c3ccccc32)cc1 | 4.9 | 4.04 | 4.63 | Not Active | 87 | – | – | – |
| CC(C)C1=C(c2ccccc2)c2ccccc2C(=O)C1=O | 7.83 | 29.6 | 3.23 | Not Active | 24.7 | – | – | – |
| CC(=O)Nc1ccc(SC2=C(C(C)C)C(=O)C(=O)c3c2ccc2c3CCCC2(C)C)cc1 | 5.96 | 5.18 | 4.85 | – | 15.4 | 9.05 | – | – |
| CC(C)C1=C(c2ccccc2)c2ccc3c(c2C(=O)C1=O)CCCC3(C)C | 3.96 | 6.28 | 3.16 | – | 6.24 | 4.11 | – | – |
| CC(C)C1=C(Nc2ccccc2)c2ccc3c(c2C(=O)C1=O)CCCC3(C)C | 8.81 | 6.25 | 3.99 | – | 19.1 | 27.2 | – | – |
| CC(C)C1=C(Sc2ccc(F)cc2)c2ccccc2C(=O)C1=O | 12.8 | 20.8 | 7.55 | – | 20.4 | 7.22 | – | – |
| CC(C)C1=Cc2ccccc2C(=O)C1=O | 11.2 | 4 | 24.1 | Not Active | 4.14 | – | – | – |
| CC(C)C1=Cc2ccc3c(c2C(=O)C1=O)CCCC3(C)C [MILTIRONE] | > 70.8 | 12.4 | – | Not Active | 24.6 | – | – | Not Active |
